Source: PubChem
NR2E3 ag-1 = NR2E3 agonists in two-hybrid cells, primary screen, cell-based, luminescence, CHO-S, Gal4-NCOR/VP16-NR2E3; 0.35% of 360,000 active; luciferase; inhibition of corepressor binding, % at 3.98 µM;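 active = inhibition above the mean of all tested compounds plus 3 SD, cut at about 70% in these data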;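 note: 0% = DMSO with NR2E3 transfected cells and 100% = cells lacking NR2E3 construct; higher means lower luciferase signal from less NR2E3 corepressor binding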
Target sequence (Q9Y5X4 whole entry, looked up, the tested form may be a part): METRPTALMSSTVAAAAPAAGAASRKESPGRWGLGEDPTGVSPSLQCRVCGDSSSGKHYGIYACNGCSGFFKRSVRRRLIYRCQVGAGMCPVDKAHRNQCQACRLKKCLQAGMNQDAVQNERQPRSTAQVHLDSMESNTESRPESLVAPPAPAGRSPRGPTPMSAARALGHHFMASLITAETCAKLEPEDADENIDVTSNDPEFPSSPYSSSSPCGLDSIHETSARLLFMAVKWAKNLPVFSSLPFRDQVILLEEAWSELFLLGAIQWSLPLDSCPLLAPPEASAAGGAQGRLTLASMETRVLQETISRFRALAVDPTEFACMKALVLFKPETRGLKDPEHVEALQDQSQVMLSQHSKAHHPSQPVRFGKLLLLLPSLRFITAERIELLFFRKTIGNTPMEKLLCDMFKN
MC4R antagonist = MC4R antagonists of cAMP signaling, primary screen, cell-based, TR-FRET, antagonist arm of biased-ligand search. Melanocortin receptor 4 (Homo sapiens), P32245. MC4R-expressing cells, MTII-stimulated cAMP, LANCE TR-FRET. inhibition, % at 6.5 µM. 0.48% of 360,000 active. AID 540295, 2011;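 active = inhibition above its plate's cutoff, the mean of tested wells on that plate plus 3 SD, cut at about 29% in these data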;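 note: 0% = Melanotan II alone and 100% = Melanotan II plus saturating MCL0020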
Target sequence (P32245 whole entry, looked up): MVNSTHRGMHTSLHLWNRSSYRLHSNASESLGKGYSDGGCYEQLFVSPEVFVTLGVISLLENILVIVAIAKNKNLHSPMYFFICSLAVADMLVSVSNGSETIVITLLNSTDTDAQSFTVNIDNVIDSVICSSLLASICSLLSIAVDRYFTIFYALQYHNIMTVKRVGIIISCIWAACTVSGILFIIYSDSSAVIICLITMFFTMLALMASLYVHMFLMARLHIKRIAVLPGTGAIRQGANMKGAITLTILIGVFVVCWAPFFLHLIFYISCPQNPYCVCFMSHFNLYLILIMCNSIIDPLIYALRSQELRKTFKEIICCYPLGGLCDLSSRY
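System: U2OS-MC4R stable cell line; Technique: Eu-cAMP/anti-cAMP TR-FRET, emission 671 nm; Repeats: single well per compound; Also added: Melanotan II; Dosing: one concentration, 6.5 µM nominal; Schedule: 30-min compound, 1-h challenge, 1-h detection, room temperature.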
MC4R barr agon = MC4R agonists recruiting beta-arrestin, primary screen, cell-based, luminescence, agonist arm of biased-ligand search. 0.98% of 360,000 active. activation, % at 8.9 µM. U2OS MC4R beta-arrestin complementation; percent of melanotan II response, DMSO zero. AID 540308, 2011. Melanocortin receptor 4 (Homo sapiens), P32245;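 active = activation above a per-plate cutoff, the mean activation of sample wells on that plate plus 3 SD, cut at about 8% in these data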
NR2E3 ag-2 = inhibitors of NR2E3-RetCOR corepressor binding, primary screen, NR2E3 agonist project, biochemical, TR-FRET, GST-NR2E3, biotin-RetCOR; Photoreceptor-specific nuclear receptor (Homo sapiens), Q9Y5X4; 1536-well; inhibition of corepressor binding, % at 4.78 µM; 0.12% of 320,000 active;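 active = percent inhibition above the cutoff of mean plus 3 SD of all tested compounds, set per screening campaign, cut at about 20% in these data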;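 note: 0% = DMSO wells and 100% = biotin wells as full block of FRET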
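System: GST-tagged NR2E3 plus biotinylated RetCOR corepressor; Amount: 1.35 nM GST-tagged NR2E3 final; Dosing: single nominal compound dose of 4.8 µM; Schedule: 5 h incubation at 4 °C; Technique: TR-FRET with europium anti-GST and streptavidin-D2, 340 nm excitation; Controls: biotin wells as high control, 0.6% DMSO wells as low control.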
PG9 Ab binder = binders of HIV-1 gp120 antibody PG9, primary screen, biochemical, TR-FRET. 0.43% of 360,000 active. HIV-1 gp120 / PG9 antibody interaction. inhibition, % at 6.7 µM. TR-FRET gp120-PG9 antibody binding; in the data active = inhibition above about 8.5%
Rev-erbA mod = modulators of Rev-erb alpha DNA binding, primary screen, biochemical, FITC-DNA, fluorescence polarization, uHTS; Rev-erbα–FITC-DNA binding, 90 min; activity, % at 10 µM; 0.79% of 370,000 active;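 active = activity above about 14%, limit read from the data; passing the limit was not always enough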;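 note: 0% = DMSO wells with 35 nM protein and 100% = DMSO wells with 750 nM protein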
NR2E3 ag conf = NR2E3 agonist confirmation in cells, cell-based, luminescence, CHO-S two-hybrid | shares compounds with NR2E3 ag-1 | CHO-S mammalian two-hybrid NR2E3-NCOR, luciferase luminescence | inhibition, % at 3.98 µM | 51% of 2,300 active;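 active = average inhibition above a cutoff equal to the mean inhibition of all tested compounds plus one SD, cut at about 70% in these data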;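 note: 0% = DMSO in NR2E3 cells and 100% = DMSO in cells lacking NR2E3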
VP16 counter = GAL4-VP16 reporter modulators, confirmation, counter-screen for NR2E3 agonist project, cell-based, luminescence, CHO-S, high throughput | inhibition, % at 3.98 µM | CHO-S GAL4-VP16 luciferase reporter | shares compounds with NR2E3 ag-1 | 29% of 2,300 active;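 active = mean inhibition above a cutoff equal to the average over all tested compounds plus one standard deviation, cut at about 70% in these data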;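 note: luciferase from a UAS reporter driven by GAL4-VP16 transactivation; 0% = DMSO with VP16-transfected cells and 100% = DMSO with cells lacking VP16; higher means less reporter light so more repression of VP16 activity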
PG9 binder conf = binders of anti-gp120 antibody PG9, confirmation, biochemical, TR-FRET; shares compounds with PG9 Ab binder; TR-FRET PG9 antibody binding; inhibition, % at 6.7 µM; 90% of 1,500 active; in the data active = inhibition above about 9%
PGV04 counter = binders of control antibody PGV04, counter-screen for PG9 antibody binder project, biochemical, TR-FRET, distinct HIV envelope site; shares compounds with PG9 Ab binder; TR-FRET PGV04 antibody-gp120 binding; AID 651604, 2012; inhibition, % at 6.7 µM; 95% of 1,500 active; in the data active = inhibition above about 9.5%
* marks the source's active call; other numbers are inactive results; · = no result shown. Hits are enriched below; roughly 2.7% of the tested compounds scored in any of these assays.

SMILES | NR2E3 ag-1 | MC4R antagonist | MC4R barr agon | NR2E3 ag-2 | PG9 Ab binder | Rev-erbA mod | NR2E3 ag conf | VP16 counter | others
CC1(C)C(C(=O)N2CCN(c3ccc(Cl)cc3)CC2)C1(C)C | -6.2 | 1.5 | 1.3 | -2.7 | 0.6 | 7.1 | · | ·
CCC(CO)NC(=O)C1C=C2c3cccc4[nH]cc(c34)CC2N(C)C1 (stereo not drawn) | -16.3 | -19.6 | -1.1 | 4.5 | 14.3* | -9.9 | · | · | PG9 binder conf=11.6*;PGV04 counter=15.1*
CS(=O)(=O)c1ccc(C2=C(CNC(=O)c3cccnc3)[C@H]3CC[C@@H](C2)N3Cc2ccccc2)cc1 | -14.4 | 0.0 | -1.4 | · | -1.6 | -1.4 | · | ·
CC(=O)OC1CC[C@@]2(C)C(=CC(=O)C3C4CCC(OC(C)=O)[C@@]4(C)CCC32)C1 (stereo partly drawn) | 4.5 | -2.4 | -0.3 | -3.6 | -0.7 | 3.8 | · | ·
COC(=O)C1=C(c2c(C)noc2C)C[C@@H]2CC[C@H]1N2C(=O)N1CCCC1 | 15.2 | 3.9 | -0.5 | -2.1 | 0.0 | -1.1 | · | ·
C=C1C(=O)O[C@H]2C[C@@H](C)[C@@H]3C=CC(=O)[C@@]3(C)C[C@H]12 | · | · | · | -5.1 | -1.8 | 0.5 | · | ·
CCn1c(O)c(C=NCc2ccccc2)c(=O)[nH]c1=S | 1.2 | -3.9 | 0.0 | 2.8 | 10.8* | 4.0 | · | · | PG9 binder conf=27.7*;PGV04 counter=37.1*
COc1ccc2c(c1)CC1(CN2C)C(=O)NC(=O)N(c2ccc(F)cc2)C1=O (stereo not drawn) | -14.9 | 17.5 | -0.5 | -1.7 | -1.7 | -2.5 | · | ·
Cn1cc(/C=C2\C(=O)NC(=O)N(c3ccccc3)C2=O)c2ccccc21 | -15.2 | -0.9 | -1.3 | -4.9 | 11.2* | -2.1 | · | · | PG9 binder conf=7.0;PGV04 counter=20.4*
CC1=CC2OC3CC4OC(=O)C=CC=CC(=O)OCCC(C)C(O)C(=O)OCC2(CC1)C4(C)C31CO1 (stereo not drawn) | 103.2* | 37.1* | 8.9* | · | 0.1 | -1.4 | 100.6* | 100.3*
N#Cc1c(Br)n(C2OC(CO)C(O)C2O)c2ncnc(N)c12 (stereo not drawn) | 42.7 | -3.0 | -2.6 | · | 0.0 | 1.3 | · | ·
CC(C)OP(=O)(Oc1ccc(C(O)C(Cl)(Cl)Cl)cc1)OC(C)C (stereo not drawn) | 4.0 | -2.0 | 0.1 | -1.6 | -3.5 | -1.3 | · | ·
CCn1c(O)c(C=Nc2ccc(S(N)(=O)=O)cc2)c(=O)n(CC)c1=S | -27.8 | 14.2 | -1.6 | -1.3 | 54.3* | -3.2 | · | · | PG9 binder conf=68.7*;PGV04 counter=86.0*
CCCOC(=O)COc1cc(C)cc2oc(=O)c3c(c12)CCC3 | -4.5 | 3.2 | 4.8 | 1.3 | 9.9* | 23.2 | · | · | PG9 binder conf=22.9*;PGV04 counter=29.5*
O=P(Nc1ccccc1)(Oc1ccccc1)Oc1ccccc1 | 14.1 | 5.2 | 2.3 | 6.6 | -5.1 | -0.6 | · | ·
COC(=O)C1=C(c2ccc(-c3ccccc3)c(F)c2)C[C@@H]2CC[C@H]1N2C(=O)N1CCCC1 | 70.6* | -0.6 | -0.3 | 1.9 | -1.8 | -1.5 | 53.7 | 56.2
Cc1cc(OCC(=O)O)c2c3c(c(=O)oc2c1)CCCC3 | 19.1 | -0.2 | 1.4 | -1.3 | -0.5 | -0.3 | · | ·
CC1=CC2OC3CC4OC(=O)C=CC=CC(C(C)O)OCC(O)C5(C)OC5C(=O)OCC2(CC1O)C4(C)C31CO1 (stereo not drawn) | 101.8* | 3.3 | -0.1 | · | 2.6 | -2.6 | 97.8* | 98.4*
COC(=O)C1CN(C#N)N(c2ccc(Cl)cc2)C12c1ccccc1-c1ccccc12 (stereo not drawn) | 80.2* | -3.7 | -2.2 | 0.4 | · | · | 91.6* | 62.9
C=C1C(=O)OC2CC(C)C3C=CC(=O)C3(C)C(O)C12 (stereo not drawn) | 92.3* | -11.0 | -1.5 | · | · | · | 99.4* | 41.3
CCn1c(O)c(C=Nc2ccc(S(N)(=O)=O)cc2)c(=O)[nH]c1=S | 2.2 | -1.6 | -1.6 | -0.1 | 25.3* | -4.8 | · | · | PG9 binder conf=91.7*;PGV04 counter=92.0*
CC[C@@H](CO)NC(=O)[C@@H]1C=C2c3cccc4[nH]cc(c34)C[C@H]2N(C)C1 | -3.8 | -21.8 | -0.2 | · | 15.8* | -3.3 | · | · | PG9 binder conf=21.3*;PGV04 counter=33.2*
COc1ccc(C(=O)Nc2cccc(S(=O)(=O)NCc3ccco3)c2)cc1 | -25.8 | -0.6 | 0.6 | · | -2.6 | 4.3 | · | ·
CC(C)(C)c1ccc(CSc2cnn(C(C)(C)C)c(=O)c2Cl)cc1 | 107.3* | 14.7 | 1.4 | -1.9 | -0.3 | 2.5 | 99.6* | 93.3*
CC(C)c1ccc(C(c2c(O)c3ccccc3oc2=O)c2c(O)c3ccccc3oc2=O)cc1 | 75.2* | 12.8 | 1.5 | · | -2.4 | -7.3 | 91.1* | 52.6
COC(=O)C1=C(c2ccc3ccccc3c2)C[C@@H]2CC[C@H]1N2C(=O)N1CCCC1 | 29.0 | 1.6 | 1.8 | -2.7 | · | · | · | ·
C=C1C(=O)OC2C1CCC(C)C1(O)C=CC(=O)C21C (stereo not drawn) | 33.2 | 13.5 | -1.5 | · | 3.0 | 1.0 | · | ·
C=C1C(=O)O[C@@H]2C[C@@H](C)[C@@H]3C=CC(=O)[C@@]3(C)[C@@H](OC(=O)CC(=O)O[C@H]3[C@@H]4C(=C)C(=O)O[C@@H]4C[C@@H](C)[C@@H]4C=CC(=O)[C@]43C)[C@H]12 | 96.0* | 6.1 | -1.7 | 2.0 | -0.7 | -12.3 | 100.5* | 96.8*
CCCNC(=O)c1c(N)n(Cc2ccc3c(c2)OCO3)c2nc3ccccc3nc12 | -6.4 | -19.6 | 0.5 | -3.2 | · | · | · | ·
